In PubChem BioAssay:
Activity calls are given as the source filed them.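 The calls were made as follows, unless noted: active = NADPH fluorescence slope more negative than the mean of all samples by about 3 SD, 99.7% confidence; inactive = the rest.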

Tests used:
[1] = inhibitors of TNFa-induced NFkB p65 translocation, primary screen, imaging, HUVEC, MLSMR starter and 10KST1 sets (AID 438;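 active = inhibition above 20% together with a positive visual image hit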;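 also: compound added about 3h40 before a 20 min TNFalpha stimulation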;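 as to inhibition: signal is the nuclear over cytoplasmic p65 intensity ratio per well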); conditions: HUVEC TNFa-induced p65 nuclear translocation; cell count: measured here: nuclei count (cytotoxicity indicator), at 2.08 µM; inhibition: at 2 µM, stronger effect = higher value, 0% TNFa-plus-vehicle, 100% no-TNFa wells
[2] = inhibitors of E-selectin induction by TNFa, primary screen, imaging, HUVEC, immunofluorescence, MLSMR starter and 10KST1 sets (AID 487;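 active = visually confirmed hit in the image check and inhibition above 20%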;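 as to inhibition: signal is fraction of cell area covered by stained E-selectin grains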;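 as to nuclei count: 100% = median nuclei count of all wells on the same plate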); conditions: HUVEC TNFalpha-induced E-selectin immunofluorescence imaging, at 2 µM; inhibition: stronger effect = higher value; nuclei count: measured here: cell number, toxicity
[3] = DUSP6 inhibitors restoring Erk phosphorylation by chemical complementation, primary imaging in DUSP6-transfected HeLa (AID 609;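 active = compounds giving at least 50% inhibition in the cell-based MKP-3 phosphatase rescue imaging test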;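 as to inhibition: phospho-Erk level distribution per well compared with pooled transfected vehicle control wells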); conditions: HeLa MKP-3 transfected, phospho-Erk imaging KS statistic, at 10 µM, cells stimulated with TPA for 15 min
[4] = biological target: Dual specificity protein phosphatase 6 (Homo sapiens) (UniProt Q16828); experiment: as above; conditions: HeLa MKP-3 transfected, phospho-Erk imaging KS statistic; at 10 µM; stronger effect = higher value; cells stimulated with TPA for 15 min
[5] = biological target: Voltage-gated potassium channel subunit beta-2 (Rattus norvegicus) (UniProt P62483); experiment: KvBeta enzyme negative modulators, primary screen, biochemical, NADPH fluorescence (AID 622;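 active = fluorescence slope higher than the sample average by over 3 SD, cut at about -0.22 in these data, passing the limit was not always enough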;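 also: slope of raw intensity against log time taken from 70 to 1610 s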); conditions: recombinant KvBeta, 4-cyanobenzaldehyde reduction, at 10 µM, stronger effect = higher value
[6] = biological target: Voltage-gated potassium channel subunit beta-2 (Rattus norvegicus) (UniProt P62483); experiment: KvBeta positive modulators, primary screen, biochemical, NADPH fluorescence (AID 623); conditions: Recombinant KvBeta, NADPH fluorescence decrease slope, 10 min; at 10 µM; stronger effect = lower value;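 also: fluorescence intensity change per second fitted from 20 to 320 s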
[7] = biological target: Alpha-2C adrenergic receptor (Homo sapiens) (UniProt P18825); experiment: modulators of alpha2C/GIRK thallium flux, primary screen, cell-based, HEK293 alpha2C/GIRK1/2 (AID 624;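 active = fluorescence slope after compound addition differing from the mean of all screened samples at 99.7% confidence, in either direction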;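 also: slope of fluorescence ratio to pre-addition baseline per second over 15 to 24 s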); conditions: thallium flux BTC fluorescence, at 10 µM, actives lie on both sides
[8] = inhibitors of larval lipid processing in zebrafish, primary screen, whole organism, PED6 fluorescence, gall bladder and intestine (AID 686;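 active = a full or partial loss of lipid-probe fluorescence in the fish gall bladder, intestine or both, judged by eye; inactive = no fluorescence loss, or compound toxic to the fish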;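 also: larvae 5 to 7 days old with five fish per well; signal comes from phospholipase A2 cleavage of quenched PED6 carried via bile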); conditions: Zebrafish larvae PED6 lipid processing, fluorescence scoring; screened at 20 µM (by protocol)
Summary of the method: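 Incubation: overnight exposure of larvae to compound plus PED6 / Test system: live zebrafish larvae aged 5-7 days, whole organism / Amount: 5 larvae per well / Read-out basis: visual per-well fluorescence inhibition score / Signal: visual fluorescence microscopy scoring of gall bladder, gut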

[9] = inhibitors of Chlamydomonas gravitaxis, primary screen, whole organism, Chlamydomonas reinhardtii, WT vs cilia-less mutant, absorbance, 96-well (AID 463189;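 active = inhibition at or above 50% relative to wild type and mutant plate controls; inactive = inhibition below 50%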;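 also: 0% = wild type cc124 cells in DMSO and 100% = ciliumless bld1 mutant cells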); conditions: OD600 absorbance, 2 days, at 10 µM, stronger effect = higher value
[10] = measured here: cell density z-score
[11] = measured here: nuclear c-Myc green intensity z-score
[12] = measured here: nuclear pErk red intensity z-score, stronger effect = higher value

Sequence of Alpha-2C adrenergic receptor (Homo sapiens) (P18825 whole entry, looked up): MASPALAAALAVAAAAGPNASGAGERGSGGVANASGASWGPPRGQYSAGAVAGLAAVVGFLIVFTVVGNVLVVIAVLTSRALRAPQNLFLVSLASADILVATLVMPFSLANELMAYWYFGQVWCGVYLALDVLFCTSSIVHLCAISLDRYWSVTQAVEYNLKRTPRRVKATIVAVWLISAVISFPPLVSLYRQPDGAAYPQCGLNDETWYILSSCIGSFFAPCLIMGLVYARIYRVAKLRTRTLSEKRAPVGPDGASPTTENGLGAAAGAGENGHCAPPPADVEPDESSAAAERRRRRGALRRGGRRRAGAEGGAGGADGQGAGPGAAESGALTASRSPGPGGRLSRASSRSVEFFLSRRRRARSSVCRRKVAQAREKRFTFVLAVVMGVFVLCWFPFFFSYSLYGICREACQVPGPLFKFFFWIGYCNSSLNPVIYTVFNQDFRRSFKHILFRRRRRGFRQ
Sequence of Dual specificity protein phosphatase 6 (Homo sapiens) (Q16828 whole entry, looked up): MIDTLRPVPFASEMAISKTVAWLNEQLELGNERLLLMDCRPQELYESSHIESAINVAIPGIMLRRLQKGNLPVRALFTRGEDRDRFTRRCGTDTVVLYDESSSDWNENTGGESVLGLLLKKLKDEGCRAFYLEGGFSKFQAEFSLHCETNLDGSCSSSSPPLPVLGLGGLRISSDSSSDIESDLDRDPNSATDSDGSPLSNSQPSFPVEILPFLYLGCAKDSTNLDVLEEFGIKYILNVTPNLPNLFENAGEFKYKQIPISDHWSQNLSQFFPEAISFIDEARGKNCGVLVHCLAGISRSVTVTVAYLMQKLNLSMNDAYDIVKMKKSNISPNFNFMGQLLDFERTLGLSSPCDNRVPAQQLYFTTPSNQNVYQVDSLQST
Sequence of Voltage-gated potassium channel subunit beta-2 (Rattus norvegicus) (P62483 whole entry, looked up): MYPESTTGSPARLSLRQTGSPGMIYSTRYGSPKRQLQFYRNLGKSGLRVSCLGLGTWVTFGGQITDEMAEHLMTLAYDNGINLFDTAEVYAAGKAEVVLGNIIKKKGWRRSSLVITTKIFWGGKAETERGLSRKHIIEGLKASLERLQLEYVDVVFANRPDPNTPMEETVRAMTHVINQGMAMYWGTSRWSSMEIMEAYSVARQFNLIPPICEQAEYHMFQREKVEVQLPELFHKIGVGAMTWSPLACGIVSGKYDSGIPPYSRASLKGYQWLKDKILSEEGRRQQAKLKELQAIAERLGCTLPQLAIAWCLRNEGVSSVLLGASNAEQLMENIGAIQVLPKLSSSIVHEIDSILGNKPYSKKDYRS

SMILES	cell count [1]	inhibition [1]	inhibition [2]	nuclei count [2] [%]	z-score [3, 10]	z-score [3, 11]	z-score [3, 12]	inhibition [4]	fluorescence slope [5]	NADPH fluorescence slope [6]	slope [7]	outcome [8]	inhibition [9]
CCCCCc1nc2sc3c(c2c(=O)n1N)CCC3	632	-11.1% (inactive)	46.3% (inactive)	166	-1.49	2.03	1.67	-9.7% (inactive)	-0.507 (inactive)	-0.000102 (inactive)	0.00473 (inactive)	inactive	68.1% (active)
CCOC(=O)c1nc2nc(C)c(Cl)c(=O)n2[nH]1	529	3.9% (inactive)	-83.9% (inactive)	153	0.438	-0.565	-0.252	14% (inactive)	-0.497 (inactive)	-4.1e-05 (inactive)	0.00501 (inactive)	inactive	0.754% (inactive)
O=C(O)c1ccc(OCCn2ccnc2)cc1	490	-6.5% (inactive)	-141% (inactive)	185	-0.78	-1.02	1.25	26.5% (inactive)	-0.473 (inactive)	-0.000213 (inactive)	0.00534 (inactive)	inactive	0.065% (inactive)
c1ccc(C2Nc3ccccc3-c3nc4ccccc4n32)nc1 (configuration not stated)	467	5.5% (inactive)	-27.5% (inactive)	101	-0.673	0.738	-0.0231	12.3% (inactive)	-0.495 (inactive)	-1.1e-05 (inactive)	0.00682 (inactive)	inactive	-35.3% (inactive)
Cn1c(NCC(O)c2ccccc2)nc2c1c(=O)n(Cc1ccc(Cl)c(Cl)c1)c(=O)n2C (configuration not stated)	669	-6.1% (inactive)	-18.3% (inactive)	162	0.306	0.44	1.81	6.04% (inactive)	-0.518 (inactive)	-3.6e-05 (inactive)	0.00441 (inactive)	inactive	75.1% (active)
CCOC(=O)CSc1nnc2n(C3CCCCC3)c(=O)c3c4c(sc3n12)CCCC4	650	-11.4% (inactive)	-104% (inactive)	146	-1.05	-0.745	-0.835	1.75% (inactive)	-0.533 (inactive)	-0.0001 (inactive)	0.00612 (inactive)	inactive	-1.33% (inactive)
COc1cc(C2C(C#N)=C(N)Oc3cc(C)n(CCc4ccccc4)c(=O)c32)cc2c1OCO2 (configuration not stated)	331	-2.4% (inactive)	-42.5% (inactive)	165	-0.617	1.54	1.26	11.4% (inactive)	-0.433 (inactive)	-0.000158 (inactive)	0.00471 (inactive)	inactive	11.9% (inactive)
COc1ccc(CCNC(=O)c2ccc(=O)[nH]n2)cc1OC	452	-9.3% (inactive)	-124% (inactive)	113	-0.121	-0.331	-0.384	7.48% (inactive)	-0.517 (inactive)	-0.000115 (inactive)	0.00414 (inactive)	inactive	1.24% (inactive)
Cc1ccc2c(c1)[C@@H]1CN(C)CC[C@@H]1N2S(=O)(=O)c1ccc(F)cc1	507	-8.3% (inactive)	-69% (inactive)	199	-0.629	-0.478	-0.18	-8.27% (inactive)	-0.324 (inactive)	-2.1e-06 (inactive)	0.00411 (inactive)	inactive	10.5% (inactive)
N#CC(C(=O)NC1CCCCC1)c1nc2ccccc2nc1N1CCN(c2ccccc2F)CC1 (configuration not stated)	449	6.9% (inactive)	-71.6% (inactive)	150	0.949	-0.507	0.00921	7.83% (inactive)	-0.432 (inactive)	-1.4e-05 (inactive)	0.00608 (inactive)	inactive	1.07% (inactive)
O=C(O)C1CSC(CCc2ccccc2)N1 (configuration not stated)	633	-7.7% (inactive)	-34.8% (inactive)	140	-0.486	0.112	1.29	7.83% (inactive)	-0.459 (inactive)	-0.000276 (inactive)	0.00538 (inactive)	inactive	8.25% (inactive)
O/N=C(\c1ccc2c(c1)OCCO2)C1CCCCC1	483	-8.4% (inactive)	0.8% (inactive)	88.1	-0.525	-0.257	1.15	-1.98% (inactive)	-0.497 (inactive)	-3.9e-05 (inactive)	0.00548 (inactive)	inactive	124% (active)
CN1C(=O)CC(N2CCN(c3ccc(Cl)c(Cl)c3)CC2)C1=O (configuration not stated)	379	-3.9% (inactive)	-80.8% (inactive)	94.7	-1.07	0.418	-1.7	5.65% (inactive)	-0.541 (inactive)	-7.5e-05 (inactive)	0.00484 (inactive)	inactive	0.241% (inactive)
O=C(O)c1cc2n(n1)C(C(F)(F)F)CC(c1ccccc1)N2 (configuration not stated)	514	-9.8% (inactive)	-120% (inactive)	117	-1.15	-0.827	0.269	3.66% (inactive)	-0.503 (inactive)	-0.000107 (inactive)	0.00535 (inactive)	inactive	-2% (inactive)
CCC12CN3CC(CC)(CN(C1)C3c1c(O)ccc3ccccc13)C2=O (configuration not stated)	585	-1.9% (inactive)	-44.2% (inactive)	185	-0.501	0.162	0.594	9.82% (inactive)	-0.336 (inactive)	5.6e-06 (inactive)	0.00425 (inactive)	inactive	6.95% (inactive)
O=C1CCc2nc3ccccc3c(=O)n2N1	452	-12.6% (inactive)	21.9% (inactive)	104	-0.985	0.704	-0.802	11.9% (inactive)	-0.488 (inactive)	-4.1e-05 (inactive)	0.00483 (inactive)	inactive	23.6% (inactive)
COc1cc(C2C(C#N)=C(N)Oc3cc(C)n(Cc4ccccn4)c(=O)c32)cc2c1OCO2 (configuration not stated)	433	6.2% (inactive)	-56.2% (inactive)	88.8	-2.67	-0.393	1.97	11.4% (inactive)	-0.442 (inactive)	-1.2e-05 (inactive)	0.00753 (inactive)	inactive	-11.1% (inactive)
CN(C)CC(O)COc1ccc(C(C)(C)c2ccc(OCC(O)CN(C)C)cc2)cc1 (configuration not stated)	459	2.6% (inactive)	-216% (inactive)	154	-1.06	1.22	0.592	-5.62% (inactive)	-0.397 (inactive)	-3.1e-05 (inactive)	0.0054 (inactive)	inactive	-19.9% (inactive)
CC1=C(C(=O)Nc2ccccc2)C(c2ccncc2)C(C#N)=C(SCC(=O)NC(C)C)N1 (configuration not stated)	532	-8.3% (inactive)	-82.1% (inactive)	162	-0.265	0.666	0.309	-1.12% (inactive)	-0.309 (inactive)	3.2e-06 (inactive)	0.00489 (inactive)	inactive	5.12% (inactive)
COc1ccc(OC)c(C(O)c2coc3ccc(O)c(CN4CCOCC4)c23)c1 (configuration not stated)	395	-2.4% (inactive)	-6.2% (inactive)	142	-0.303	0.452	0.346	1.42% (inactive)	-0.45 (inactive)	-6.9e-05 (inactive)	0.00476 (inactive)	inactive	36.3% (inactive)
Cn1ncc(N=Cc2ccccc2)c1C(N)=O	599	2.9% (inactive)	-32.8% (inactive)	138	-2.18	0.507	1.65	18.6% (inactive)	-0.54 (inactive)	-8.2e-05 (inactive)	0.00589 (inactive)	inactive	-3.53% (inactive)
Cn1c(=O)c2c3c(sc2n2c(SCC(N)=O)nnc12)CC(C(C)(C)C)CC3 (configuration not stated)	508	-9.7% (inactive)	-30% (inactive)	91.7	1.25	-0.417	0.675	3.56% (inactive)	-0.371 (inactive)	6.2e-07 (inactive)	0.00521 (inactive)	inactive	92.5% (active)
COc1cc(-c2nn3c(COc4ccccc4)nnc3s2)cc(OC)c1OC	497	-2.1% (inactive)	-95% (inactive)	105	-0.725	2.38	0.000132	-4.27% (inactive)	-0.417 (inactive)	-1.5e-06 (inactive)	0.00817 (inactive)	inactive	-11% (inactive)
CC1(C)Cc2c(C#N)c(NCc3ccco3)nc(-c3ccco3)c2CO1	598	3.9% (inactive)	-12.9% (inactive)	178	0.978	-1.81	0.89	-6.86% (inactive)	-0.29 (inactive)	-9.7e-06 (inactive)	0.00397 (inactive)	active; weak signal in gallbladder and intestine	53.9% (active)
